Laboratory results taken from ChEMBL document CHEMBL2390829, “N-alkylated 2,3,3-trimethylindolenines and 2-methylbenzothiazoles. Potential lead compounds in the fight against Saccharomyces cerevisiae infections” (Eur J Med Chem, 2013).
Converted amounts (≈) assume the structure as drawn.

Legend:
[1] = test system: Schizosaccharomyces pombe; test: Antifungal activity against Schizosaccharomyces pombe after 24 hrs; assay type: functional
Summary of the method: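 S. pombe NJ2 h⁻ (ura4-D18 leu1-32 ade6-M210 his7-366) precultured 12 h at 30 °C, 200 rpm in yeast extract broth (YE). 3×10^4 cells were exposed in 96-well plates to 1:2 serial dilutions of compound (stocks in 20% v/v DMSO and medium), with DMSO and medium controls. Growth was read visually at 24 h, 30 °C. MIC was the well preceding first visible growth. Duplicate experiments.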

[2] = test system: Candida albicans; test: Antifungal activity against Candida albicans SC5314 after 24 hrs; assay type: functional; settings: SC5314, 24 h
Summary of the method: (§1)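 C. albicans SC5314 or S. cerevisiae BY4741a (S288C derivative) grown 12 h at 30 °C, 200 rpm in YPD. 3×10^4 cells seeded per well of a 96-well plate with 1:2 serial dilutions of compound (stocks in 20% v/v DMSO and medium). DMSO and medium served as controls. Growth was scored visually after 24 h at 30 °C. MIC was taken as the well before first growth. Run twice.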

[3] = Lipophilicity, log P of the compound; assay type: physicochemical; settings: octanol/water
[4] = test system: Saccharomyces cerevisiae; test: Antifungal activity against Saccharomyces cerevisiae BY4741a after 24 hrs; assay type: functional; summary of the method: as §1

Compound | MIC [1] [µg/mL] | MIC [2] [µg/mL] | logP ([3]; read-out: logP) | MIC [4] [µg/mL] | logP [3]
CC[n+]1c(C)sc2ccccc21.[I-] | 250 | 1000 | -0.701 | 500 | 
CCC[N+]1=C(C)C(C)(C)c2ccccc21.[I-] | 250 | 1000 | 0.188 | 250 | 
CCCCCC[n+]1c(C)sc2ccccc21.[Br-] | 250 | 1000 | 1.37 | 62.5 | 
CCCC[n+]1c(C)sc2ccccc21.[Br-] | 250 | 1000 | 0.36 | 250 | 
CCCCC[n+]1c(C)sc2ccccc21.[Br-] | 250 | 1000 | 1.25 | 62.5 | 
Cc1sc2ccccc2[n+]1CCCCS(=O)(=O)[O-] | 1000 (≈ 3.5 mM) | 1000 (≈ 3.5 mM) |  | 1000 (≈ 3.5 mM) | -4.411
CC1=[N+](Cc2ccccc2)c2ccccc2C1(C)C.[Br-] | 1000 | 1000 | 0.904 | 1000 | 
CCC[n+]1c(C)sc2ccccc21.[I-] | 250 | 1000 | -0.199 | 250 | 
CCCCCCCCCC[N+]1=C(C)C(C)(C)c2ccccc21.[I-] | 15.6 | 500 | 3.78 | 15.6 | 
Cc1sc2ccccc2[n+]1CCCS(=O)(=O)[O-] | 1000 (≈ 3.69 mM) | 1000 (≈ 3.69 mM) |  | 1000 (≈ 3.69 mM) | -4.576
Cc1nc2ccccc2s1 | 250 (≈ 1.68 mM) | 1000 (≈ 6.7 mM) | 2.08 | 1000 (≈ 6.7 mM) | 
CCCCCCCC[n+]1c(C)sc2ccccc21.[Br-] | 62.5 | 1000 | 2.38 | 15.6 | 
CCCCCC[N+]1=C(C)C(C)(C)c2ccccc21.[I-] | 125 | 1000 | 1.76 | 125 | 
CCCCCCCCC[N+]1=C(C)C(C)(C)c2ccccc21.[I-] | 31.3 | 1000 | 3.27 | 31.3 | 
CC1=[N+](CCCS(=O)(=O)[O-])c2ccccc2C1(C)C | 1000 (≈ 3.55 mM) | 1000 (≈ 3.55 mM) |  | 1000 (≈ 3.55 mM) | -4.33
CCCCC[N+]1=C(C)C(C)(C)c2ccccc21.[I-] | 125 | 1000 | 1.25 | 250 | 
CCCCCCC[N+]1=C(C)C(C)(C)c2ccccc21.[I-] | 62.5 | 1000 | 2.26 | 125 | 
CC1=[N+](C)c2ccccc2C1(C)C.[I-] | 500 | 1000 | -0.691 | 500 | 
C[C@@H]1[C@H](O)[C@@H](C)/C=C/C=C/C=C/C=C/C=C/C=C/C=C/[C@H](O[C@@H]2O[C@H](C)[C@@H](O)[C@H](N)[C@@H]2O)C[C@@H]2O[C@](O)(C[C@@H](O)C[C@@H](O)[C@H](O)CC[C@@H](O)C[C@@H](O)CC(=O)O[C@H]1C)C[C@H](O)[C@H]2C(=O)O [AMPHOTERICIN B] | 0.49 (≈ 0.00053 mM) | 0.49 (≈ 0.00053 mM) |  | 0.49 (≈ 0.00053 mM) | 
CCCCCCCCCC[n+]1c(C)sc2ccccc21.[Br-] | 7.8 | 250 | 3.39 | 3.9 | 
Cc1sc2ccccc2[n+]1Cc1ccccc1.[Br-] | 1000 | 1000 | 0.517 | 1000 | 
c1ccc2[nH]c(-c3cscn3)nc2c1 [THIABENDAZOLE] | 31.2 (≈ 0.155 mM) | 1000 (≈ 4.97 mM) |  | 1000 (≈ 4.97 mM) | 
CCCCCCC[n+]1c(C)sc2ccccc21.[Br-] | 125 | 1000 | 1.88 | 31.3 | 
CCCCCCCC[N+]1=C(C)C(C)(C)c2ccccc21.[I-] | 62.5 | 1000 | 2.77 | 62.5 | 
CCCC[N+]1=C(C)C(C)(C)c2ccccc21.[I-] | 250 | 1000 | 0.747 | 250 | 
Cc1sc2ccccc2[n+]1C.[I-] | 500 | 1000 | -1.08 | 500 | 
CCCCCCCCC[n+]1c(C)sc2ccccc21.[Br-] | 31.3 | 500 | 2.89 | 7.8 | 
CC1=Nc2ccccc2C1(C)C | 250 (≈ 1.57 mM) | 500 (≈ 3.14 mM) | 3.29 | 1000 (≈ 6.28 mM) | 
CC[N+]1=C(C)C(C)(C)c2ccccc21.[I-] | 500 | 1000 | -0.315 | 500 | 
CC1=[N+](CCCCS(=O)(=O)[O-])c2ccccc2C1(C)C | 1000 (≈ 3.39 mM) | 1000 (≈ 3.39 mM) |  | 1000 (≈ 3.39 mM) | -4.114
